The whole screen tested about 24,000 compounds, of which fewer than 10 were called active. Rule as the data show it: active = caspase activation above about 5.9%; inconclusive = no clear call, values can overlap the other calls; inactive = below about 2.2%. A selection follows.
assay: A1 inhibitors via caspase activation, primary screen, cell-based, luminescence, HTS, two replicates (AID 2465); details: MEF A1-2A-BIM cells, caspase-Glo luminescence, 3 h; active compounds read high; percent of clofoctol response, DMSO zero; concentration not given here
How it was run: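 System: mouse embryonic fibroblasts co-expressing A1 and BIM (A1-2A-BIM), primed for A1 dependence; amount: 2500 cells/well; doses: 50 nL pinned compound; schedule: cells settled overnight, compound exposure 3 h at 37 °C, 5% CO2; detection: Caspase-Glo 3/7 luminescence, 1 h at room temperature; read-out: Caspase-3/7 activation, seen as rise in luminescence signal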

Caspase activation, inactive:
C[C@@H]1CCCCO[C@H](CN(C)Cc2ccccc2)[C@H](C)CN([C@@H](C)CO)C(=O)c2cc(NC(=O)Nc3cccc4ccccc34)ccc2O1 -0.203%
O=C(CCCCCC(=O)Nc1ccccc1O)N/N=C/c1ccc(Br)o1 0.454%
C[C@H](CO)N1C[C@H](C)[C@H](CN(C)Cc2ccc(C(=O)O)cc2)OCc2cn(nn2)CCCC1=O 0.235%
C[C@@H]1CN([C@@H](C)CO)C(=O)c2cc(NC(=O)Nc3ccccc3)ccc2O[C@@H]1CN(C)Cc1ccccc1 -0.201%
CC(C)NC(=O)N(C)C[C@H]1OCCCC[C@H](C)Oc2ccc(NS(=O)(=O)c3cccs3)cc2C(=O)N([C@H](C)CO)C[C@@H]1C 1.03%
COc1ccc(NC(=O)N(C)C[C@@H]2Oc3ccc(NS(=O)(=O)c4ccc(OC)cc4)cc3CC(=O)N([C@H](C)CO)C[C@H]2C)cc1 0.4%
COc1ccc(S(=O)(=O)Nc2cccc3c2O[C@@H](CN(C)C(=O)Nc2cccc4ccccc24)[C@H](C)CN([C@@H](C)CO)C3=O)cc1 -1.43%
C[C@H](O)[C@H](O)[C@@H](O)[C@@H](O)/C=N/NC(=O)CCCCCC(=O)Nc1ccccc1O 0.323%
C[C@@H]1CN([C@@H](C)CO)C(=O)c2cc(NC(=O)Cc3ccccc3)ccc2O[C@@H](C)CCCCO[C@H]1CN(C)C(=O)Cc1ccccc1 1.05%
Cc1noc(C)c1S(=O)(=O)N(C)C[C@@H]1OCCCC[C@H](C)Oc2ccc(NC(=O)Nc3ccc4c(c3)OCO4)cc2C(=O)N([C@H](C)CO)C[C@@H]1C -0.0337%
O=C(CCCCCCC(=O)Nc1ccccc1O)N/N=C/c1ccc(Oc2ccccc2)cc1 0.474%
O=C(NO)c1ccc(C(=O)N/N=C/c2ccc(Br)cc2)cc1 -0.637%
CC(C)NC(=O)Nc1ccc2c(c1)C(=O)N([C@@H](C)CO)C[C@H](C)[C@H](CN(C)C(=O)NC1CCCCC1)OCCCC[C@@H](C)O2 0.925%
C[C@@H]1CN([C@H](C)CO)C(=O)c2cc(NC(=O)c3ccncc3)ccc2O[C@@H](C)CCCCO[C@@H]1CN(C)CC1CC1 -1.05%
C[C@H]1CCCCO[C@H](CN(C)CC2CC2)[C@@H](C)CN([C@@H](C)CO)C(=O)c2cc(NC(=O)CCC(F)(F)F)ccc2O1 -0.204%
C[C@@H]1CCCCO[C@@H](CN(C)S(=O)(=O)c2cccs2)[C@@H](C)CN([C@@H](C)CO)C(=O)c2cc(NS(=O)(=O)c3ccc(F)cc3)ccc2O1 0.628%
C[C@@H]1CCCCO[C@H](CN(C)Cc2ccc(C(F)(F)F)cc2)[C@@H](C)CN([C@@H](C)CO)C(=O)c2cc(NC(=O)c3ccncc3)ccc2O1 -0.085%
C[C@@H]1CCCCO[C@@H](CN(C)S(=O)(=O)c2ccc(F)cc2)[C@@H](C)CN([C@@H](C)CO)C(=O)c2cc(NC(=O)Nc3ccc4c(c3)OCO4)ccc2O1 -0.312%
C[C@H]1CN([C@@H](C)CO)C(=O)Cc2cc(NC(=O)Cn3cnnn3)ccc2O[C@H]1CN(C)CC1CC1 -0.754%
Cc1ccc(S(=O)(=O)N(C)C[C@H]2OCCCC[C@H](C)Oc3ccc(N(C)C)cc3C(=O)N([C@H](C)CO)C[C@@H]2C)cc1 0.228%
C[C@@H]1CN([C@H](C)CO)C(=O)c2cc(NS(=O)(=O)c3ccccc3)ccc2O[C@H]1CN(C)S(=O)(=O)c1cccs1 -0.323%
COc1ccc(S(=O)(=O)Nc2ccc3c(c2)C(=O)N([C@H](C)CO)C[C@@H](C)[C@@H](CN(C)CC2CCCCC2)O3)cc1 -0.24%
CC(C)NC(=O)N(C)C[C@@H]1Oc2ccc(NC(=O)Cn3cnnn3)cc2CC(=O)N([C@H](C)CO)C[C@H]1C 1.87%
COc1cc(OC)c(/C=N/NC(=O)CCCCCCC(=O)Nc2ccccc2O)c(OC)c1 -0.41%
C[C@@H]1CCCCO[C@@H](CN(C)Cc2ccncc2)[C@@H](C)CN([C@H](C)CO)C(=O)c2cc(NS(=O)(=O)c3cccs3)ccc2O1 -0.367%
C[C@@H]1CN([C@H](C)CO)C(=O)Cc2cc(NC(=O)Nc3ccc4c(c3)OCO4)ccc2O[C@H]1CN(C)Cc1ccc(C(F)(F)F)cc1 1.47%
COc1ccc(S(=O)(=O)N(C)C[C@@H]2OCCCC[C@H](C)Oc3ccc(NC(=O)Nc4ccccc4)cc3C(=O)N([C@@H](C)CO)C[C@H]2C)cc1 0.213%
C[C@@H]1CN([C@@H](C)CO)C(=O)CCCn2nncc2CO[C@H]1CN(C)C(=O)CCCN(C)C -0.0755%
COc1ccc(NC(=O)Nc2ccc3c(c2)C(=O)N([C@@H](C)CO)C[C@@H](C)[C@@H](CN(C)S(=O)(=O)c2ccc(C)cc2)OCCCC[C@H](C)O3)cc1 -0.213%
COc1ccc(S(=O)(=O)Nc2ccc3c(c2)CC(=O)N([C@@H](C)CO)C[C@H](C)[C@@H](CN(C)Cc2ccc(C(=O)O)cc2)O3)cc1 1%
C[C@H](CO)N1C[C@H](C)[C@@H](CN(C)Cc2ccc(-c3ccccc3)cc2)Oc2ccc(NC(=O)CCCN(C)C)cc2CC1=O 0.389%
C[C@@H]1CCCCO[C@@H](CN(C)C(=O)C2CCCCC2)[C@H](C)CN([C@H](C)CO)C(=O)c2cc(NC(=O)CCC(F)(F)F)ccc2O1 -0.546%
COc1ccc(S(=O)(=O)N(C)C[C@@H]2Oc3ccc(NC(=O)C4CC4)cc3CC(=O)N([C@@H](C)CO)C[C@H]2C)cc1 -0.0568%
C[C@@H]1CN([C@H](C)CO)C(=O)c2cc(NC(=O)NC3CCCCC3)ccc2O[C@@H](C)CCCCO[C@H]1CN(C)C(=O)Nc1ccccc1 -0.462%
C[C@H](CO)N1C[C@H](C)[C@@H](CN(C)Cc2ccc(C(=O)O)cc2)OCCCC[C@H](C)Oc2ccc(NC(=O)c3ccccc3)cc2C1=O -0.0294%
Cc1noc(C)c1NC(=O)Nc1ccc2c(c1)CC(=O)N([C@@H](C)CO)C[C@@H](C)[C@H](CN(C)C(=O)NC1CCCCC1)O2 -0.291%
Cc1ccc(S(=O)(=O)Nc2ccc3c(c2)C(=O)N([C@@H](C)CO)C[C@@H](C)[C@@H](CN(C)Cc2ccc(C(F)(F)F)cc2)OCCCC[C@@H](C)O3)cc1 0.898%
CNC[C@H]1OCCCC[C@H](C)Oc2ccc(NS(=O)(=O)c3ccc(Cl)cc3)cc2C(=O)N([C@@H](C)CO)C[C@@H]1C -0.41%
COc1ccc(NC(=O)N(C)C[C@@H]2Oc3ccc(NC(=O)CCN4CCOCC4)cc3C(=O)N([C@@H](C)CO)C[C@H]2C)cc1 0.238%
C[C@@H]1CCCCO[C@H](CN(C)Cc2ccccc2)[C@H](C)CN([C@H](C)CO)C(=O)c2cc(NS(=O)(=O)c3ccc(Cl)cc3)ccc2O1 -0.0813%
C[C@H](CO)N1C[C@H](C)[C@H](CN(C)S(=O)(=O)c2ccccc2)Oc2c(NC(=O)CCCCCC(=O)Nc3ccccc3N)cccc2C1=O -0.28%
C[C@H](CO)N1C[C@H](C)[C@H](CN(C)S(C)(=O)=O)Oc2ccc(NC(=O)c3ccncc3)cc2CC1=O -0.8%
C[C@H]1CN([C@@H](C)CO)C(=O)CCCn2cc(nn2)CO[C@H]1CN(C)C(=O)Nc1cccc(C(F)(F)F)c1 -0.271%
COc1ccc(NC(=O)Nc2ccc3c(c2)C(=O)N([C@@H](C)CO)C[C@H](C)[C@@H](CN(C)C(=O)Nc2cccc4ccccc24)OCCCC[C@@H](C)O3)cc1 0.279%
C[C@H](CO)N1C[C@H](C)[C@@H](CN(C)S(=O)(=O)c2ccccc2)Oc2ccc(NC(=O)Nc3ccc(F)cc3)cc2CC1=O -0.112%
C[C@@H]1CN([C@H](C)CO)C(=O)c2cc(NC(=O)C3CCCCC3)ccc2O[C@H]1CN(C)C(=O)Nc1ccccc1 -0.382%
C[C@H]1CN([C@@H](C)CO)C(=O)CCCn2cc(nn2)CO[C@@H]1CN(C)C(=O)Nc1ccccc1 0.231%
COc1ccc(NC(=O)N(C)C[C@@H]2Oc3ccc(NS(=O)(=O)c4ccc(Cl)cc4)cc3C(=O)N([C@H](C)CO)C[C@@H]2C)cc1 0.258%
C[C@@H]1CN([C@@H](C)CO)C(=O)CCCn2cc(nn2)CO[C@@H]1CN(C)Cc1ccccc1C(=O)O 0.264%
O=C(CCCCC(=O)N/N=C/c1ccc[nH]1)NO -0.0327%
COc1ccc(NC(=O)N(C)C[C@H]2OCCCC[C@@H](C)Oc3ccc(NS(=O)(=O)c4ccc(F)cc4)cc3C(=O)N([C@@H](C)CO)C[C@@H]2C)cc1 -0.991%
COC(=O)CCCCCCC(=O)N/N=C/c1cccs1 0.382%
C[C@H](CO)N1C[C@H](C)[C@H](CN(C)C(=O)Nc2cccc3ccccc23)OCCCC[C@H](C)Oc2ccc(NC(=O)Nc3ccc4c(c3)OCO4)cc2C1=O 0.835%
Cc1noc(C)c1S(=O)(=O)Nc1ccc2c(c1)C(=O)N([C@@H](C)CO)C[C@H](C)[C@H](CN(C)CC1CCCCC1)OCCCC[C@H](C)O2 -0.748%
C[C@@H]1CN([C@@H](C)CO)C(=O)c2cc(NS(=O)(=O)c3cccs3)ccc2O[C@@H](C)CCCCO[C@@H]1CN(C)C(=O)NC1CCCCC1 -0.476%

— PubChem BioAssay AID2465 (Broad Institute, 2010)
